Results as given in PMC4724694 (Acta Pharmaceutica Sinica. B, 2016).
Where two headings read alike, the source gives them in different places.

Assays:
5-LOX [1] = target: T1, 5-LOX (Rattus norvegicus, UniProt P12527); experiment: Inhibition of 5-LOX product synthesis; format: cell-based; conditions: for IC50: rat peritoneal polymorphonuclear leukocytes; for inhibition at 5 µM: PMNL, read-out: Inhibition at 5 μmol/L (%)
T1 sequence (P12527 1-673): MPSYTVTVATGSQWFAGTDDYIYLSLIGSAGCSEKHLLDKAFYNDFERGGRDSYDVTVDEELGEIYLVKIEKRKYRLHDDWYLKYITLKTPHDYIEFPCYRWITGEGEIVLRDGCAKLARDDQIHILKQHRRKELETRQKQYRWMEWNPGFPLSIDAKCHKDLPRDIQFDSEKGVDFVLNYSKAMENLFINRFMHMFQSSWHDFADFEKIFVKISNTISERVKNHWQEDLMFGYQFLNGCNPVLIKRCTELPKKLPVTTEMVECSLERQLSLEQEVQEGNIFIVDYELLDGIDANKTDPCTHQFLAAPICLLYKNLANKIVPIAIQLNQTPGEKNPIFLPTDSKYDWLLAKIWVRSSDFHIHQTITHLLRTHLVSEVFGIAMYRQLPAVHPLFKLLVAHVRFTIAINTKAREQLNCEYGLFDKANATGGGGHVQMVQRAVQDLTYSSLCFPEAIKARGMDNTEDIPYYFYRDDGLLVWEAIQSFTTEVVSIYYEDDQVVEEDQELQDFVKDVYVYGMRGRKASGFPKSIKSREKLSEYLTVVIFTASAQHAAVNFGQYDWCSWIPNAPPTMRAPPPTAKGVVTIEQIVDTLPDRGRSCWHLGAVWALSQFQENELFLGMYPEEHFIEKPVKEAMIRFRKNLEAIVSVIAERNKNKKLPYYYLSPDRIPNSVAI

5-LOX [2] = target: T2, 5-LOX (Homo sapiens, UniProt P09917); experiment: Inhibition of 5-LOX product synthesis; format: cell-based
T2 sequence (P09917 1-674): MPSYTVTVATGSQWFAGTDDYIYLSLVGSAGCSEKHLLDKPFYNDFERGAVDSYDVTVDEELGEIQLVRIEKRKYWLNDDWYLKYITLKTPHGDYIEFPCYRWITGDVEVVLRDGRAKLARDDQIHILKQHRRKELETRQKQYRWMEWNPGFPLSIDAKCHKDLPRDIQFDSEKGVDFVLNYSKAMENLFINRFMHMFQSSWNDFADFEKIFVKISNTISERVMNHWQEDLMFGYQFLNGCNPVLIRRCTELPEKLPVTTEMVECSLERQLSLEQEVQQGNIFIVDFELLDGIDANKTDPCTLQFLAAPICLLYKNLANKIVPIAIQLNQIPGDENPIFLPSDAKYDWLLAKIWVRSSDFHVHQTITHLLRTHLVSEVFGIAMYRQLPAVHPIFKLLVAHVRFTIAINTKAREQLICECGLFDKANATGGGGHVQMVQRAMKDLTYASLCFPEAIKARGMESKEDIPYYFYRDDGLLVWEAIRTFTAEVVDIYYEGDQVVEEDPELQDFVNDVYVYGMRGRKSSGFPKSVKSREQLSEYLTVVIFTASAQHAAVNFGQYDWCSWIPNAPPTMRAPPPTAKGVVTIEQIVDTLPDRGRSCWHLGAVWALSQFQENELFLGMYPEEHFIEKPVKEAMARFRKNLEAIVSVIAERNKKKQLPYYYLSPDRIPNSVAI

5-LOX [3] = target: T2, 5-LOX; experiment: Cell-free 5-LOX enzymatic assay; format: biochemical
BV2 cells [4] = experiment: LPS-induced nitric oxide; format: cell-based, mouse; conditions: LPS 200 ng/mL, 4e at 10, 50 or 100 μmol/L, 24 h
Summary of the method: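 Mouse BV2 microglia grown in DMEM with 10% FBS and penicillin-streptomycin (100 μg/mL) at 37 °C, 5% CO2. Cells trypsinized and seeded at 2×10^4 cells/well; 24 h later, test compound added with or without LPS (200 ng/mL). Supernatants collected after 24 h exposure, mixed with equal volume of Griess reagent, and nitrite read at 570 nm.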

BV2 cells [5] = experiment: BV2 cell viability, MTT assay; format: cell-based, mouse; conditions: tested concentrations 10, 50, 100 μmol/L, with or without LPS
HT22 cells = experiment: Glutamate-induced oxidative toxicity in HT22 neuronal cells, MTT assay; format: cell-based, mouse; conditions: glutamate 5 mmol/L, 24 h, 4e at 1–100 μmol/L
mouse MCAO model = conditions: in vivo, ip, 50 mg/kg

SMILES	IC50 (5-LOX [1]; IC50 PMNL)	inhibition at 5 µM (5-LOX [1])	IC50 (5-LOX [2])	IC50 (5-LOX [3])	also measured
COc1ccc(-c2cc(C(=O)Nc3cc(C(C)(C)C)c(O)c(C(C)(C)C)c3)nn2-c2ccc(S(N)(=O)=O)cc2)cc1 [4c, N-(3,5-di-tert-butyl-4-hydroxyphenyl)-1-(4-aminosulfonylphenyl)-5-p-meth-oxyphenyl-1H-pyrazole-3-carboxamide]	0.45 µM	74.9%	4.87 µM	0.136 ± 0.015 µM	–
CC(C)(C)c1cc(NC(=O)c2cc(-c3ccc4ccccc4c3)n(-c3ccc(S(N)(=O)=O)cc3)n2)cc(C(C)(C)C)c1O [4g, N-(3,5-di-tert-butyl-4-hydroxyphenyl)-1-(4-aminosulfonylphenyl)-5-naphth-2-yl-1H-pyrazole-3-carboxamide]	0.75 µM	66.1%	2.11 µM	0.165 ± 0.017 µM	–
Cc1ccc(-c2cc(C(=O)Nc3cc(C(C)(C)C)c(O)c(C(C)(C)C)c3)nn2-c2ccc(F)cc2)cc1 [6b, N-(3,5-di-tert-butyl-4-hydroxyphenyl)-1-(4-fluorophenyl)-5-p-tolyl-1H-pyrazole-3-carboxamide]	0.82 µM	83.7%	10.2 µM	0.327 ± 0.022 µM	–
CC(C)(C)c1cc(NC(=O)c2cc(-c3ccc4c(c3)OCCO4)n(-c3ccc(S(C)(=O)=O)cc3)n2)cc(C(C)(C)C)c1O [5f, N-(3,5-di-tert-butyl-4-hydroxyphenyl)-5-(2,3-dihydrobenzo [1, 4]dioxin-7-yl)-1-(4-methylsulfonylphenyl)-1H-pyrazole-3-carboxamide]	0.81 µM	70.3%	4.65 µM	0.273 ± 0.021 µM	–
CC(C)(C)c1cc(NC(=O)c2cc(-c3ccc(C(F)(F)F)cc3)n(-c3ccc(S(C)(=O)=O)cc3)n2)cc(C(C)(C)C)c1O [5i, N-(3,5-di-tert-butyl-4-hydroxyphenyl)-1-(4-methylsulfonylphenyl)-5-p-tri-fluoromethylphenyl-1H-pyrazole-3-carboxamide]	–	–	–	–	Inhibition at 5 μmol/L (%) (5-LOX [1]; rat PMNLs, 5 μmol/L, mean of three determinations): 69.6%; IC50 (5-LOX [1]; read-out: IC50 PMNL): 0.8 µM; IC50 (5-LOX [2]; read-out: IC50 HWB, human whole blood): 1.13 µM; IC50 (5-LOX [3]; read-out: IC50 Enzymatic assay, cell-free, human 5-LOX, triplicate): 0.127 ± 0.029 µM
CC(C)(C)c1cc(NC(=O)c2cc(C3CCCCC3)n(-c3ccc(S(N)(=O)=O)cc3)n2)cc(C(C)(C)C)c1O [4j, N-(3,5-di-tert-butyl-4-hydroxyphenyl)-1-(4-aminosulfonylphenyl)-5-cyclo-hexyl-1H-pyrazole-3-carboxamide]	1.07 µM	69.2%	33.9 µM	–	–
CC(C)(C)c1cc(NC(=O)c2cc(-c3ccc(Br)s3)n(-c3ccc(S(N)(=O)=O)cc3)n2)cc(C(C)(C)C)c1O [4k, N-(3,5-di-tert-butyl-4-hydroxyphenyl)-1-(4-aminosulfonylphenyl)-5-(5-bromothiophen-2-yl)-1H-pyrazole-3-carboxamide]	0.9 µM	74.5%	5.83 µM	0.159 ± 0.016 µM	–
CC(C)(C)c1cc(NC(=O)c2cc(-c3ccc4c(c3)OCO4)n(-c3ccc(S(N)(=O)=O)cc3)n2)cc(C(C)(C)C)c1O [4e, N-(3,5-di-tert-butyl-4-hydroxyphenyl)-5-(benzo [1, 3]dioxol-5-yl)-1-(4-amino-sulfonylphenyl)-1H-pyrazole-3-carboxamide]	0.69 µM	90.1%	1.08 µM	0.133 ± 0.014 µM	LPS-induced generation of NO (BV2 cells [4]): remarkably attenuated; Cell viability of BV2 cells (MTT) (BV2 cells [5]): did not reduce the viabilities of BV2 cells; Glutamate-induced HT22 cell death (MTT) (HT22 cells): remarkably reduced glutamate-induced HT22 cell death; Cortical, striatal and hemispheric infarct volumes (mouse MCAO model): significantly decreased cortical, striatal and hemispheric infarct volumes
CC(C)(C)c1cc(NC(=O)c2cc(-c3ccc4c(c3)OCO4)n(-c3ccc(S(C)(=O)=O)cc3)n2)cc(C(C)(C)C)c1O [5e, N-(3,5-di-tert-butyl-4-hydroxyphenyl)-5-(benzo [1, 3]dioxol-5-yl)-1-(4-methylsulfonylphenyl)-1H-pyrazole-3-carboxamide]	0.64 µM	79.3%	0.94 µM	0.169 ± 0.016 µM	–
Cc1ccc(-c2cc(C(=O)Nc3cc(C(C)(C)C)c(O)c(C(C)(C)C)c3)nn2-c2ccc(S(N)(=O)=O)cc2)cc1 [4b, N-(3,5-di-tert-butyl-4-hydroxyphenyl)-1-(4-aminosulfonylphenyl)-5-p-tolyl-1H-pyrazole-3-carboxamide]	–	65.7%	–	–	–
